Bridge positions count the residues as written; N and C are the ends. Square brackets hold non-standard residues; d marks the D form. Peptide text beside a SMILES is read from it.
Key:
Rattus norvegicus [1] = experiment: Inhibition of insulin secretion in jugular vein dosed rat assessed as assessed as hormone level using blood sample from hepatic portal vein by radioimmunoassay relative to somatostatin; format: functional; design: scale not given: the % may be the effect or the level left
Summary of the method: (§1)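 Rats under ether anaesthesia received test samples by jugular vein injection. Blood was drawn from the hepatic portal vein, and hormone levels were measured by specific radioimmunoassay. Six rats per point. Potency was derived from four-point bioassays with somatostatin as reference standard, with log dose-response parallelism checked.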

Rattus norvegicus [2] = experiment: Inhibition of glucagon secretion in jugular vein dosed rat assessed using blood sample from hepatic portal vein assessed as hormone level by radioimmunoassay relative to somatostatin; format: functional; design: scale not given: the % may be the effect or the level left; summary of the method: as §1
[3] = Retardation factor of the compound using 2.5% pyridine, 5% 1-butanol and 90% water at pH 4.7 buffer relative to lysine and alanine by ninhydrin spray
[4] = Inhibition of growth hormone spontaneous secretion in rat anterior pituitary cells assessed as hormone level by radioimmunoassay relative to somatostatin; format: functional, Pituitary gland cell; design: scale not given: the % may be the effect or the level left
[5] = Partition coefficient, K of the compound using system BAW at 4:1:5 ratio; format: physicochemical

Row | Structure (SMILES) | Rf [3] | K [5] | Activity (Rattus norvegicus [1]) [%] | Activity (Rattus norvegicus [2]) [%] | Activity [4] [%]
1 | C[C@H](N)C(=O)NCC(=O)N[C@H]1CSSC[C@@H](C(=O)O)NC(=O)[C@H](CO)NC(=O)[C@H]([C@@H](C)O)NC(=O)[C@H](Cc2ccc(O)cc2)NC(=O)[C@H]([C@@H](C)O)NC(=O)[C@H](CCCCN)NC(=O)[C@H](Cc2c[nH]c3ccccc23)NC(=O)[C@H](Cc2ccccc2)NC(=O)[C@H](Cc2ccccc2)NC(=O)[C@H](CC(N)=O)NC(=O)[C@H](CCCCN)NC1=O (H-AGCKNFFWKTYTSC-OH; disulfide 3-14) | 0.45 | 0.24 | 252 | 65 | 65
2 | C[C@H](N)C(=O)NCC(=O)N[C@H]1CSSC[C@@H](C(=O)O)NC(=O)[C@H](CO)NC(=O)[C@H]([C@@H](C)O)NC(=O)[C@H](Cc2ccccc2)NC(=O)[C@H]([C@@H](C)O)NC(=O)[C@H](CCCCN)NC(=O)[C@H](Cc2c[nH]c3ccccc23)NC(=O)[C@H](Cc2ccccc2)NC(=O)[C@H](Cc2ccccc2)NC(=O)[C@H](CC(N)=O)NC(=O)[C@H](CCCCN)NC1=O [SOMATOSTATIN] | 0.43 | – | – | – | –
3 | C[C@H](N)C(=O)NCC(=O)N[C@H]1CSSC[C@@H](C(=O)O)NC(=O)[C@H](CO)NC(=O)[C@H]([C@@H](C)O)NC(=O)[C@H](Cc2ccccc2)NC(=O)[C@H]([C@@H](C)O)NC(=O)[C@H](CCCCN)NC(=O)[C@@H](Cc2ccc(O)cc2)NC(=O)[C@H](Cc2ccccc2)NC(=O)[C@H](Cc2ccccc2)NC(=O)[C@H](CC(N)=O)NC(=O)[C@H](CCCCN)NC1=O (H-AGCKNFF[dY]KTFTSC-OH; disulfide 3-14) | 0.41 | 0.24 | 28 | <10 | 10
4 | C[C@H](N)C(=O)NCC(=O)N[C@H]1CSSC[C@@H](C(=O)O)NC(=O)[C@H](CO)NC(=O)[C@H]([C@@H](C)O)NC(=O)[C@H](Cc2ccccc2)NC(=O)[C@H]([C@@H](C)O)NC(=O)[C@H](CCCCN)NC(=O)[C@H](Cc2c[nH]c3ccccc23)NC(=O)[C@H](Cc2ccc(O)cc2)NC(=O)[C@H](Cc2ccccc2)NC(=O)[C@H](CC(N)=O)NC(=O)[C@H](CCCCN)NC1=O (H-AGCKNFYWKTFTSC-OH; disulfide 3-14) | 0.44 | 0.23 | 75 | 109 | 108
5 | C[C@H](N)C(=O)NCC(=O)N[C@H]1CSSC[C@@H](C(=O)O)NC(=O)[C@H](CO)NC(=O)[C@H]([C@@H](C)O)NC(=O)[C@H](Cc2ccccc2)NC(=O)[C@H]([C@@H](C)O)NC(=O)[C@H](CCCCN)NC(=O)[C@H](Cc2c[nH]c3ccccc23)NC(=O)[C@H](Cc2ccccc2)NC(=O)[C@H](Cc2ccc(O)cc2)NC(=O)[C@H](CC(N)=O)NC(=O)[C@H](CCCCN)NC1=O (H-AGCKNYFWKTFTSC-OH; disulfide 3-14) | 0.38 | 0.23 | 12 | 14 | 29

Now from value to molecule, other results behind:

Row | Rf [3] | K [5] | Structure (SMILES) | Activity (Rattus norvegicus [1]) [%] | Activity (Rattus norvegicus [2]) [%] | Activity [4] [%]
6 | 0.33 | 0.41 | C[C@@H](O)[C@@H]1NC(=O)[C@H](Cc2ccccc2)NC(=O)[C@H]([C@@H](C)O)NC(=O)[C@H](CCCCN)NC(=O)[C@H](Cc2c[nH]c3ccccc23)NC(=O)[C@H](Cc2ccccc2)NC(=O)[C@H](Cc2ccccc2)NC(=O)[C@H](CC(N)=O)NC(=O)[C@H](CCCCN)NC(=O)[C@@H](NC(=O)CNC(=O)[C@@H](N)Cc2ccc(O)cc2)CSSC[C@@H](C(=O)O)NC(=O)[C@H](CO)NC1=O | 70 | 78 | 116
7 | 0.38 | 0.34 | C[C@@H](O)[C@@H]1NC(=O)[C@H](Cc2ccccc2)NC(=O)[C@H]([C@@H](C)O)NC(=O)[C@H](CCCCN)NC(=O)[C@@H](Cc2c[nH]c3ccccc23)NC(=O)[C@H](Cc2ccccc2)NC(=O)[C@H](Cc2ccccc2)NC(=O)[C@H](CC(N)=O)NC(=O)[C@H](CCCCN)NC(=O)[C@@H](NC(=O)CNC(=O)[C@@H](N)Cc2ccc(O)cc2)CSSC[C@@H](C(=O)O)NC(=O)[C@H](CO)NC1=O | 659 | – | 400
